Results as given in paper PMC5114172 (Journal of applied toxicology : JAT, 2016).

Tested on: PBMCs
Experiment: IL-1β secretion assay
Format: cell-based, human
Method in brief: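 NK cells, MD-PBMCs, PBMCs or granulocytes (1.5 million/mL) or PBMC+granulocytes (0.75 million/mL each), per donor, exposed 24 h, 48 h or 6 days to 0.05–5 μM test compound diluted from DMSO stock, with DMSO controls. Supernatants kept at −70 °C. IL-1β by sandwich ELISA: HRP detection antibody, acid-stopped substrate, A450 against standards. Detection limit 3 pg/mL; triplicates; ANOVA then t test versus control, p<0.05.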

`CCC[CH2][Sn][CH2]CCC` [DBT, Dibutyltin] was tested, and the “Interleukin 1 beta secreted” value (donor F148, 24 h, 1 μM DBT) was 11.6 ± 11.085 ng/mL, the “Interleukin 1 beta secreted” value (donor F148, 24 h, 2.5 μM DBT) was 12.133 ± 0.462 ng/mL and the “Interleukin 1 beta secreted” value (donor F148, 24 h, 5 μM DBT) was 11.867 ± 0.924 ng/mL. The “Interleukin 1 beta secreted” value (donor F148, 48 h, 0.05 μM DBT) was 15851 ± 836 ng/mL, the “Interleukin 1 beta secreted” value (donor F148, 48 h, 0.1 μM DBT) was 17620 ± 257 ng/mL and the “Interleukin 1 beta secreted” value (donor F148, 48 h, 0.25 μM DBT) was 18728 ± 597 ng/mL. For the same compound, the “Interleukin 1 beta secreted” value (donor F148, 48 h, 0.5 μM DBT) was 5493 ± 409 ng/mL, the “Interleukin 1 beta secreted” value (donor F148, 48 h, 1 μM DBT) was 2224 ± 329 ng/mL and the “Interleukin 1 beta secreted” value (donor F148, 48 h, 5 μM DBT) was 483 ± 358 ng/mL. The “Interleukin 1 beta secreted” value (donor F148, 6 day, 0.1 μM DBT) was 25 ± 0 ng/mL, the “Interleukin 1 beta secreted” value (donor F148, 6 day, 0.25 μM DBT) was 25 ± 1 ng/mL and the “Interleukin 1 beta secreted” value (donor F148, 6 day, 0.5 μM DBT) was 6 ± 0 ng/mL. The “Interleukin 1 beta secreted” value (donor F154, 24 h, 0.05 μM DBT) was 5.056 ± 0.273 ng/mL, the “Interleukin 1 beta secreted” value (donor F154, 24 h, 0.1 μM DBT) was 4.568 ± 0.168 ng/mL and the “Interleukin 1 beta secreted” value (donor F154, 24 h, 0.25 μM DBT) was 1.383 ± 0.123 ng/mL. The “Interleukin 1 beta secreted” value (donor F154, 24 h, 0.5 μM DBT) was 0.765 ± 0.084 ng/mL, the “Interleukin 1 beta secreted” value (donor F154, 24 h, 1 μM DBT) was 0.38 ± 0.013 ng/mL and the “Interleukin 1 beta secreted” value (donor F154, 24 h, 2.5 μM DBT) was 0.111 ± 0.067 ng/mL. The “Interleukin 1 beta secreted” value (donor F154, 48 h, 0.05 μM DBT) was 4249 ± 294 ng/mL, the “Interleukin 1 beta secreted” value (donor F154, 48 h, 0.1 μM DBT) was 4193 ± 556 ng/mL and the “Interleukin 1 beta secreted” value (donor F154, 48 h, 0.25 μM DBT) was 1687 ± 42 ng/mL. The “Interleukin 1 beta secreted” value (donor F154, 48 h, 0.5 μM DBT) was 1036 ± 128 ng/mL, the “Interleukin 1 beta secreted” value (donor F154, 48 h, 1 μM DBT) was 1325 ± 72 ng/mL and the “Interleukin 1 beta secreted” value (donor F154, 48 h, 2.5 μM DBT) was 378 ± 61 ng/mL. The “Interleukin 1 beta secreted” value (donor F154, 48 h, 5 μM DBT) was 193 ± 0 ng/mL, the “Interleukin 1 beta secreted” value (donor F154, 6 day, 0.05 μM DBT) was 3507 ± 155 ng/mL and the “Interleukin 1 beta secreted” value (donor F154, 6 day, 0.1 μM DBT) was 3300 ± 114 ng/mL. For the same compound, the “Interleukin 1 beta secreted” value (donor F154, 6 day, 0.25 μM DBT) was 3816 ± 464 ng/mL, the “Interleukin 1 beta secreted” value (donor F154, 6 day, 0.5 μM DBT) was 2056 ± 114 ng/mL and the “Interleukin 1 beta secreted” value (donor F154, 6 day, 1 μM DBT) was 2531 ± 464 ng/mL. The “Interleukin 1 beta secreted” value (donor F154, 6 day, 2.5 μM DBT) was 586 ± 179 ng/mL, the “Interleukin 1 beta secreted” value (donor F154, 6 day, 5 μM DBT) was 118 ± 146 ng/mL and the “Interleukin 1 beta secreted” value (donor F159, 24 h, 0.05 μM DBT) was 2.812 ± 0.15 ng/mL. For the same compound, the “fold increase in IL-1β secretion” value (donor F159, 24 h, 0.05 μM DBT) was 1.7 fold, the “Interleukin 1 beta secreted” value (donor F159, 24 h, 0.1 μM DBT) was 6.376 ± 0.233 ng/mL and the “fold increase in IL-1β secretion” value (donor F159, 24 h, 0.1 μM DBT) was 3.8 fold. For the same compound, the “Interleukin 1 beta secreted” value (donor F159, 24 h, 0.25 μM DBT) was 5.803 ± 0.15 ng/mL, the “fold increase in IL-1β secretion” value (donor F159, 24 h, 0.25 μM DBT) was 3.4 fold and the “Interleukin 1 beta secreted” value (donor F159, 24 h, 0.5 μM DBT) was 1.667 ± 0.112 ng/mL. The “Interleukin 1 beta secreted” value (donor F159, 24 h, 1 μM DBT) was 0.812 ± 0.065 ng/mL, the “Interleukin 1 beta secreted” value (donor F159, 48 h, 0.05 μM DBT) was 1034 ± 299 ng/mL and the “Interleukin 1 beta secreted” value (donor F159, 48 h, 0.1 μM DBT) was 1211 ± 71 ng/mL. For the same compound, the “Interleukin 1 beta secreted” value (donor F159, 48 h, 0.25 μM DBT) was 1243 ± 192 ng/mL, the “Interleukin 1 beta secreted” value (donor F159, 48 h, 0.5 μM DBT) was 1099 ± 93 ng/mL and the “Interleukin 1 beta secreted” value (donor F159, 48 h, 1 μM DBT) was 1246 ± 9 ng/mL. The “Interleukin 1 beta secreted” value (donor F159, 48 h, 2.5 μM DBT) was 532 ± 101 ng/mL, the “Interleukin 1 beta secreted” value (donor F159, 48 h, 5 μM DBT) was 565 ± 15 ng/mL and the “Interleukin 1 beta secreted” value (donor F159, 6 day, 0.05 μM DBT) was 210 ± 62 ng/mL. For the same compound, the “Interleukin 1 beta secreted” value (donor F159, 6 day, 0.1 μM DBT) was 236 ± 10 ng/mL, the “Interleukin 1 beta secreted” value (donor F159, 6 day, 0.25 μM DBT) was 507 ± 21 ng/mL and the “Interleukin 1 beta secreted” value (donor F159, 6 day, 0.5 μM DBT) was 229 ± 7 ng/mL. The “Interleukin 1 beta secreted” value (donor F159, 6 day, 1 μM DBT) was 256 ± 12 ng/mL, the “Interleukin 1 beta secreted” value (donor F159, 6 day, 2.5 μM DBT) was 52 ± 1 ng/mL and the “Interleukin 1 beta secreted” value (donor F159, 6 day, 5 μM DBT) was 51 ± 9 ng/mL. The “Interleukin 1 beta secreted” value (donor F173, 24 h, 0.05 μM DBT) was 7.072 ± 0.935 ng/mL, the “Interleukin 1 beta secreted” value (donor F173, 24 h, 0.1 μM DBT) was 8.1 ± 0.822 ng/mL and the “Interleukin 1 beta secreted” value (donor F173, 24 h, 0.25 μM DBT) was 4.443 ± 0.405 ng/mL. The “Interleukin 1 beta secreted” value (donor F173, 24 h, 0.5 μM DBT) was 20.063 ± 1.077 ng/mL, the “Interleukin 1 beta secreted” value (donor F173, 24 h, 1 μM DBT) was 9.989 ± 0.155 ng/mL and the “Interleukin 1 beta secreted” value (donor F173, 24 h, 2.5 μM DBT) was 3.813 ± 0.058 ng/mL. The “Interleukin 1 beta secreted” value (donor F173, 24 h, 5 μM DBT) was 2.517 ± 0.073 ng/mL, the “Interleukin 1 beta secreted” value (donor F173, 48 h, 0.05 μM DBT) was 614 ± 63 ng/mL and the “Interleukin 1 beta secreted” value (donor F173, 48 h, 0.1 μM DBT) was 500 ± 41 ng/mL. The “Interleukin 1 beta secreted” value (donor F173, 48 h, 0.25 μM DBT) was 425 ± 20 ng/mL, the “Interleukin 1 beta secreted” value (donor F173, 48 h, 0.5 μM DBT) was 745 ± 36 ng/mL and the “Interleukin 1 beta secreted” value (donor F173, 48 h, 1 μM DBT) was 2064 ± 194 ng/mL. The “Interleukin 1 beta secreted” value (donor F173, 48 h, 2.5 μM DBT) was 591 ± 32 ng/mL, the “Interleukin 1 beta secreted” value (donor F173, 48 h, 5 μM DBT) was 478 ± 32 ng/mL and the “Interleukin 1 beta secreted” value (donor F173, 6 day, 0.05 μM DBT) was 465 ± 151 ng/mL. The “Interleukin 1 beta secreted” value (donor F173, 6 day, 0.1 μM DBT) was 398 ± 28 ng/mL, the “Interleukin 1 beta secreted” value (donor F173, 6 day, 0.25 μM DBT) was 453 ± 16 ng/mL and the “Interleukin 1 beta secreted” value (donor F173, 6 day, 0.5 μM DBT) was 932 ± 8 ng/mL. The “Interleukin 1 beta secreted” value (donor F173, 6 day, 1 μM DBT) was 690 ± 15 ng/mL, the “Interleukin 1 beta secreted” value (donor F173, 6 day, 2.5 μM DBT) was 181 ± 8 ng/mL and the “Interleukin 1 beta secreted” value (donor F173, 6 day, 5 μM DBT) was 145 ± 2 ng/mL.
